Assay results taken from ChEMBL document CHEMBL1159047, “Synthesis and biological evaluation of antitumour-active betulin derivatives” (Bioorg Med Chem, 2010).
The source made the active and inactive calls. The rule behind the calls is not given here.

Key:
SW-1736 [1] = test: Growth inhibition of human SW1736 cells at 30 uM after 96 hrs by SRB assay; format: functional, cell-based
Procedure, shortened: (§1)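 Same SRB set-up: RPMI 1640 with 10% FBS at 37 °C, 5% CO2, and a 96 h exposure starting 24 h after seeding (DMSO or DMF ≤0.5% final). Percent viable cells relative to untreated controls is read at 30 µM, the top concentration of the 0–30 µM dilution series. Cells were fixed with TCA, stained with SRB and read at 570 nm; ≥3 independent experiments.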

A2780 [2] = test: Growth inhibition of human A2780 cells at 30 uM after 96 hrs by SRB assay; format: functional, cell-based; procedure, shortened: as §1
A-431 [3] = test: Growth inhibition of human A431 cells at 30 uM after 96 hrs by SRB assay; format: functional, cell-based; procedure, shortened: as §1
HCT-8 = test: Growth inhibition of human HCT8 cells at 30 uM after 96 hrs by SRB assay; format: functional, cell-based; procedure, shortened: as §1
8505C = test: Growth inhibition of human 8505C cells at 30 uM after 96 hrs by SRB assay; format: functional, cell-based; procedure, shortened: as §1
Homo sapiens = species: Homo sapiens; test: Growth inhibition of human Liposarcoma cells at 30 uM after 96 hrs by SRB assay; format: functional; procedure, shortened: as §1
FaDu = test: Growth inhibition of human FADU cells at 30 uM after 96 hrs by SRB assay; format: functional, cell-based; procedure, shortened: as §1
HCT-116 [4] = test: Growth inhibition of human HCT116 cells at 30 uM after 96 hrs by SRB assay; format: functional, cell-based; procedure, shortened: as §1
DLD-1 = test: Growth inhibition of human DLD1 cells at 30 uM after 96 hrs by SRB assay; format: functional, cell-based; procedure, shortened: as §1
HT-29 = test: Growth inhibition of human HT-29 cells at 30 uM after 96 hrs by SRB assay; format: functional, cell-based; procedure, shortened: as §1
SW480 = test: Growth inhibition of human SW480 cells at 30 uM after 96 hrs by SRB assay; format: functional, cell-based; procedure, shortened: as §1
A549 = test: Growth inhibition of human A549 cells at 30 uM after 96 hrs by SRB assay; format: functional, cell-based; procedure, shortened: as §1
518A2 = test: Growth inhibition of human 518A2 cells at 30 uM after 96 hrs by SRB assay; format: functional, cell-based; procedure, shortened: as §1
A253 = test: Growth inhibition of human A253 cells at 30 uM after 96 hrs by SRB assay; format: functional, cell-based; procedure, shortened: as §1
SW-1736 [5] = test: Cytotoxicity against human SW1736 cells after 96 hrs by SRB assay; format: functional, cell-based; conditions: SW-1736, 96 h
Procedure, shortened: (§2)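 Monolayer cells grown in RPMI 1640 with 10% heat-inactivated FBS and penicillin/streptomycin at 37 °C, 5% CO2. Cells were seeded and, after 24 h, exposed to serial dilutions (0–30 µM; DMSO or DMF ≤0.5% final) for 96 h. They were then fixed with 10% TCA at 4 °C, stained with 0.4% SRB and dissolved in 10 mM Tris, with absorbance read at 570 nm. IC50 comes from semi-log dose–response curves of survival versus untreated controls, from ≥3 independent experiments.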

HCT-116 [6] = test: Cytotoxicity against human HCT116 cells after 96 hrs by SRB assay; format: functional, cell-based; conditions: HCT-116, 96 h; procedure, shortened: as §2
A2780 [7] = test: Cytotoxicity against human A2780 cells after 96 hrs by SRB assay; format: functional, cell-based; conditions: A2780, 96 h; procedure, shortened: as §2
A-431 [8] = test: Cytotoxicity against human A431 cells after 96 hrs by SRB assay; format: functional, cell-based; conditions: A-431, 96 h; procedure, shortened: as §2

| SMILES | growth inhibition (GI) (SW-1736 [1]) | growth inhibition (GI) (A2780 [2]) | growth inhibition (GI) (A-431 [3]) | growth inhibition (GI) (HCT-8) | growth inhibition (GI) (8505C) | growth inhibition (GI) (Homo sapiens) | growth inhibition (GI) (FaDu) | growth inhibition (GI) (HCT-116 [4]) | growth inhibition (GI) (DLD-1) | growth inhibition (GI) (HT-29) | growth inhibition (GI) (SW480) | growth inhibition (GI) (A549) | growth inhibition (GI) (518A2) | growth inhibition (GI) (A253) | IC50 (SW-1736 [5]) | IC50 (HCT-116 [6]) | IC50 (A2780 [7]) | IC50 (A-431 [8]) |
| --- | --- | --- | --- | --- | --- | --- | --- | --- | --- | --- | --- | --- | --- | --- | --- | --- | --- | --- |
| C=C(C)[C@@H]1CC[C@]2(/C=C/C(=O)OCC)CC[C@]3(C)[C@H](CC[C@@H]4[C@@]5(C)CC[C@H](OC)C(C)(C)[C@@H]5CC[C@]43C)[C@@H]12 | inactive | inactive | inactive | inactive | inactive | inactive | inactive | inactive | inactive | inactive | inactive | inactive | inactive | inactive | – | – | – | – |
| C=C(C)[C@@H]1CC[C@]2([C@@H]3O[C@H]3C(=O)OC)CC[C@]3(C)[C@H](CC[C@@H]4[C@@]5(C)CC[C@H](OC(C)=O)C(C)(C)[C@@H]5CC[C@]43C)[C@@H]12 | – | – | inactive | inactive | inactive | inactive | inactive | – | inactive | inactive | inactive | inactive | inactive | inactive | 17.6 µM | 18.1 µM | 12.3 µM | – |
| C=C(C)[C@@H]1CC[C@]2([C@H](O)CC(=O)OCC)CC[C@]3(C)[C@H](CC[C@@H]4[C@@]5(C)CC[C@H](OC)C(C)(C)[C@@H]5CC[C@]43C)[C@@H]12 | inactive | inactive | inactive | inactive | inactive | inactive | inactive | inactive | inactive | inactive | inactive | inactive | inactive | inactive | – | – | – | – |
| C=C(C)[C@@H]1CC[C@]2(/C=C3\CCOC3=O)CC[C@]3(C)[C@H](CC[C@@H]4[C@@]5(C)CC[C@H](OC(C)=O)C(C)(C)[C@@H]5CC[C@]43C)[C@@H]12 | – | inactive | – | inactive | inactive | inactive | inactive | – | inactive | inactive | inactive | inactive | inactive | inactive | 18.8 µM | 13.9 µM | – | 19.4 µM |
| C=C(C)[C@@H]1CC[C@]2(/C=C/C(=O)OCC)CC[C@]3(C)[C@H](CC[C@@H]4[C@@]5(C)CC[C@H](OC(C)=O)C(C)(C)[C@@H]5CC[C@]43C)[C@@H]12 | inactive | inactive | inactive | inactive | inactive | inactive | inactive | inactive | inactive | inactive | inactive | inactive | inactive | inactive | – | – | – | – |
| C=C(C)[C@@H]1CC[C@]2([C@@H]3O[C@@]34CCOC4=O)CC[C@]3(C)[C@H](CC[C@@H]4[C@@]5(C)CC[C@H](OC(C)=O)C(C)(C)[C@@H]5CC[C@]43C)[C@@H]12 | inactive | inactive | inactive | inactive | inactive | inactive | inactive | inactive | inactive | inactive | inactive | inactive | inactive | – | – | – | – | – |
| C=C(C)[C@@H]1CC[C@]2([C@@H]3O[C@@H]3C#N)CC[C@]3(C)[C@H](CC[C@@H]4[C@@]5(C)CC[C@H](OC(C)=O)C(C)(C)[C@@H]5CC[C@]43C)[C@@H]12 | inactive | inactive | inactive | inactive | inactive | inactive | inactive | inactive | inactive | inactive | inactive | inactive | inactive | inactive | – | – | – | – |
